Test system in one assay: not listed separately
Put plainly: Inhibition of DNA-PK isolated from human HeLa cell extract assessed as reduction in p53 Ser15 phosphorylation by chemiluminescence assay. The class given is cell-free.
Turning to `O=C(CN1CCN(c2ccccn2)CC1)Nc1ccc(-c2cccn3c(=O)cc(N4CCOCC4)nc23)c2sc3ccccc3c12`, the half-maximal inhibitory concentration (IC50) (in general, the concentration needed to halve the response being measured) stood at 175 nM.

As for `O=C(CCN1CCCCCC1)Nc1ccc(-c2cccc3c(=O)cc(N4CCOCC4)[nH]c23)c2sc3ccccc3c12`, the IC50 came to 141 nM.

Turning to `CCN1CCN(CC(=O)Nc2ccc(-c3cccn4c(=O)cc(N5CCOCC5)nc34)c3oc4ccccc4c23)CC1`, the IC50 worked out at 29 nM.

Consider `CC(C)NC(=O)CN1CCN(CC(=O)Nc2ccc(-c3cccn4c(=O)cc(N5CCOCC5)nc34)c3sc4ccccc4c23)CC1`, for which the IC50 was determined as 25 nM.

For the molecule `O=C(CCN1CCOCC1)Nc1ccc(-c2cccc3c(=O)cc(N4CCOCC4)[nH]c23)c2sc3ccccc3c12`, the 50% inhibitory concentration (IC50) came out at 179 nM.

With `O=C(CCNCC1CCCO1)Nc1ccc(-c2cccn3c(=O)cc(N4CCOCC4)nc23)c2oc3ccccc3c12` (centres undefined), the half-maximal inhibitory concentration (IC50) was found to be 75 nM.

On to `C[C@@H]1CN(CCC(=O)Nc2ccc(-c3cccc4c(=O)cc(N5CCOCC5)[nH]c34)c3sc4ccccc4c23)C[C@H](C)O1`, for which the 50% inhibitory concentration (IC50) was determined as 14 nM.

Consider `O=c1cc(N2CCOCC2)nc2c3ccccc3ccn12`, for which the IC50 stood at 280 nM.

As to `O=C(CCN1CCCCC1)Nc1ccc(-c2cccc3c(=O)cc(N4CCOCC4)[nH]c23)c2sc3ccccc3c12`, the IC50 is 51 nM.

Consider `NCC(=O)Nc1ccc(-c2cccc3c(=O)cc(N4CCOCC4)[nH]c23)c2sc3ccccc3c12`, for which the IC50 is 198 nM.

For `O=c1cc(N2CCOCC2)oc2c1ccc1ccccc12`, the IC50 is 230 nM.

Regarding `O=C(CN1CCN(CCO)CC1)Nc1ccc(-c2cccc3c(=O)cc(N4CCOCC4)[nH]c23)c2sc3ccccc3c12`, the concentration for half-maximal inhibition (IC50) turned out to be 18 nM.

Consider `O=C(CN1CCOCC1)Nc1ccc(-c2cccc3c(=O)cc(N4CCOCC4)[nH]c23)c2sc3ccccc3c12`, for which the IC50 is 60 nM.

Take `O=C(CN1CCNCC1)Nc1ccc(-c2cccc3c(=O)cc(N4CCOCC4)[nH]c23)c2sc3ccccc3c12`: the IC50 amounted to 133 nM.

As for `CCN1CCN(CC(=O)Nc2ccc(-c3cccc4c(=O)cc(N5CCOCC5)oc34)c3sc4ccccc4c23)CC1`, the IC50 worked out at 6 nM.

On to `C[C@@H]1CN(CC(=O)Nc2ccc(-c3cccn4c(=O)cc(N5CCOCC5)nc34)c3sc4ccccc4c23)C[C@H](C)O1`, for which the IC50 turned out to be 7 nM.

Consider `O=C(CN1CCN(c2ccccn2)CC1)Nc1ccc(-c2cccc3c(=O)cc(N4CCOCC4)[nH]c23)c2sc3ccccc3c12`, for which the IC50 stood at 19 nM.

Turning to `CC(=O)N1CCN(CCC(=O)Nc2ccc(-c3cccc4c(=O)cc(N5CCOCC5)[nH]c34)c3sc4ccccc4c23)CC1`, the IC50 came to 21 nM.

For the molecule `CN1CCN(CC(=O)Nc2ccc(-c3cccc4c(=O)cc(N5CCOCC5)[nH]c34)c3sc4ccccc4c23)CC1`, the half-inhibitory concentration (IC50) was determined as 43 nM.

Regarding `CCN1CCN(CC(=O)Nc2ccc(-c3cccc4c(=O)cc(N5CCOCC5)[nH]c34)c3sc4ccccc4c23)CC1`, the half-maximal inhibitory concentration (IC50) came to 61 nM.

Take `O=C(CNCCCN1CCOCC1)Nc1ccc(-c2cccc3c(=O)cc(N4CCOCC4)[nH]c23)c2sc3ccccc3c12`: the IC50 came to 64 nM.

With `O=C(CCNCC1CCCO1)Nc1ccc(-c2cccc3c(=O)cc(N4CCOCC4)[nH]c23)c2sc3ccccc3c12` (centres undefined), the half-maximal inhibitory concentration (IC50) is 102 nM.

The test system of the next assay is HeLa. Kind of assay: Potentiation of ionizing radiation-induced cytotoxicity in human HeLa cells assessed as dose modification ratio at 0.5 uM pretreated 1 hr before 2 Gy ionizing radiation by Giemsa staining relative untreated control. The class given is functional. The essentials:
(§1)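 HeLa cells seeded in six-well dishes and left overnight at 37 °C/5% CO2. Compound or vehicle given 1 h before a single 2 Gy X-ray dose, then incubated overnight. Medium replaced without compound and cells grown 6-8 days. Colonies Giemsa-stained and counted automatically. DMR is % survival at 2 Gy without compound divided by % survival at 2 Gy with compound.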
As to `O=C(CN1CCN(c2ccccn2)CC1)Nc1ccc(-c2cccn3c(=O)cc(N4CCOCC4)nc23)c2sc3ccccc3c12`, the Ratio is 3.9.

In the case of `O=C(CCN1CCCCCC1)Nc1ccc(-c2cccc3c(=O)cc(N4CCOCC4)[nH]c23)c2sc3ccccc3c12`, the Ratio turned out to be 2.2.

For `CCN1CCN(CC(=O)Nc2ccc(-c3cccn4c(=O)cc(N5CCOCC5)nc34)c3oc4ccccc4c23)CC1`, the Ratio is given as 6.4.

For `CC(C)NC(=O)CN1CCN(CC(=O)Nc2ccc(-c3cccn4c(=O)cc(N5CCOCC5)nc34)c3sc4ccccc4c23)CC1`, the Ratio is on record as 7.3.

In the case of `O=C(CCN1CCOCC1)Nc1ccc(-c2cccc3c(=O)cc(N4CCOCC4)[nH]c23)c2sc3ccccc3c12`, the Ratio is reported as 2.8.

As to `O=C(CCNCC1CCCO1)Nc1ccc(-c2cccn3c(=O)cc(N4CCOCC4)nc23)c2oc3ccccc3c12` (centres undefined), the Ratio is recorded as 7.4.

Regarding `C[C@@H]1CN(CCC(=O)Nc2ccc(-c3cccc4c(=O)cc(N5CCOCC5)[nH]c34)c3sc4ccccc4c23)C[C@H](C)O1`, the Ratio was found to be 2.2.

As to `O=C(CCN1CCCCC1)Nc1ccc(-c2cccc3c(=O)cc(N4CCOCC4)[nH]c23)c2sc3ccccc3c12`, the Ratio was determined as 2.9.

With `NCC(=O)Nc1ccc(-c2cccc3c(=O)cc(N4CCOCC4)[nH]c23)c2sc3ccccc3c12`, the Ratio turned out to be 2.6.

Take `O=C(CN1CCN(CCO)CC1)Nc1ccc(-c2cccc3c(=O)cc(N4CCOCC4)[nH]c23)c2sc3ccccc3c12`: the Ratio worked out at 2.1.

`O=C(CN1CCOCC1)Nc1ccc(-c2cccc3c(=O)cc(N4CCOCC4)[nH]c23)c2sc3ccccc3c12`: the Ratio turned out to be 3.1.

As for `O=C(CN1CCNCC1)Nc1ccc(-c2cccc3c(=O)cc(N4CCOCC4)[nH]c23)c2sc3ccccc3c12`, the Ratio turned out to be 2.2.

Take `C[C@@H]1CN(CC(=O)Nc2ccc(-c3cccn4c(=O)cc(N5CCOCC5)nc34)c3sc4ccccc4c23)C[C@H](C)O1`: the Ratio is 15.1.

Take `O=C(CN1CCN(c2ccccn2)CC1)Nc1ccc(-c2cccc3c(=O)cc(N4CCOCC4)[nH]c23)c2sc3ccccc3c12`: the Ratio was 5.8.

Regarding `CC(=O)N1CCN(CCC(=O)Nc2ccc(-c3cccc4c(=O)cc(N5CCOCC5)[nH]c34)c3sc4ccccc4c23)CC1`, the Ratio came out at 2.6.

`CN1CCN(CC(=O)Nc2ccc(-c3cccc4c(=O)cc(N5CCOCC5)[nH]c34)c3sc4ccccc4c23)CC1`: the Ratio is 2.5.

Regarding `CCN1CCN(CC(=O)Nc2ccc(-c3cccc4c(=O)cc(N5CCOCC5)[nH]c34)c3sc4ccccc4c23)CC1`, the Ratio stood at 3.4.

`O=C(CNCCCN1CCOCC1)Nc1ccc(-c2cccc3c(=O)cc(N4CCOCC4)[nH]c23)c2sc3ccccc3c12`: the Ratio stood at 4.

As for `O=C(CCNCC1CCCO1)Nc1ccc(-c2cccc3c(=O)cc(N4CCOCC4)[nH]c23)c2sc3ccccc3c12` (centres undefined), the Ratio is 2.1.

The next assay has as its system HeLa. Kind of assay: Potentiation of ionizing radiation-induced cytotoxicity in human HeLa cells assessed as dose modification ratio at 0.1 uM pretreated 1 hr before 2 Gy ionizing radiation by Giemsa staining relative untreated control. The class given is functional. In a few lines: as §1
As for `CCN1CCN(CC(=O)Nc2ccc(-c3cccn4c(=O)cc(N5CCOCC5)nc34)c3oc4ccccc4c23)CC1`, the Ratio turned out to be 1.1.

In the case of `O=C(CCNCC1CCCO1)Nc1ccc(-c2cccn3c(=O)cc(N4CCOCC4)nc23)c2oc3ccccc3c12` (centres undefined), the Ratio was found to be 1.3.

As for `CCN1CCN(CC(=O)Nc2ccc(-c3cccc4c(=O)cc(N5CCOCC5)oc34)c3sc4ccccc4c23)CC1`, the Ratio is 3.2.

(Values after ChEMBL document CHEMBL1629444, “DNA-dependent protein kinase (DNA-PK) inhibitors. Synthesis and biological activity of quinolin-4-one and pyridopyrimidin-4-one surrogates for the chromen-4-one chemotype” (J Med Chem, 2010).)
